Mdm2 MdmX PPI: disrupts the human Mdm2-MdmX interaction; SaOS-2 split-luciferase Mdm2/MdmX complementation, luminescence; inhibition, % at 8 µM; 3% of 330,000 active; AID 485346;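 active = inhibition of at least 50% at 8 µM in the primary screen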
Target sequence (O15151 whole entry, looked up): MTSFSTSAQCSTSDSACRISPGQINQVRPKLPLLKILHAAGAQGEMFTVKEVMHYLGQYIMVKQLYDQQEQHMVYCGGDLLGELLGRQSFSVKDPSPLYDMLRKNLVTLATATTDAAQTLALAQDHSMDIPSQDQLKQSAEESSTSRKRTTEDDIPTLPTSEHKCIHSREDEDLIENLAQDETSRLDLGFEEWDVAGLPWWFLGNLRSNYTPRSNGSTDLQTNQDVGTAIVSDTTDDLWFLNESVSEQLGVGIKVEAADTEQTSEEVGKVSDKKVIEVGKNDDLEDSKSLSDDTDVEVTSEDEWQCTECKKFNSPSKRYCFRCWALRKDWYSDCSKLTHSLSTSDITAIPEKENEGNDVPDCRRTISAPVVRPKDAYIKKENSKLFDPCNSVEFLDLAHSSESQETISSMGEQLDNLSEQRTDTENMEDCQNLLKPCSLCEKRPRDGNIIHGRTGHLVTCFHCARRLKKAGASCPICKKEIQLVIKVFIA
Target sequence (Q00987 whole entry, looked up): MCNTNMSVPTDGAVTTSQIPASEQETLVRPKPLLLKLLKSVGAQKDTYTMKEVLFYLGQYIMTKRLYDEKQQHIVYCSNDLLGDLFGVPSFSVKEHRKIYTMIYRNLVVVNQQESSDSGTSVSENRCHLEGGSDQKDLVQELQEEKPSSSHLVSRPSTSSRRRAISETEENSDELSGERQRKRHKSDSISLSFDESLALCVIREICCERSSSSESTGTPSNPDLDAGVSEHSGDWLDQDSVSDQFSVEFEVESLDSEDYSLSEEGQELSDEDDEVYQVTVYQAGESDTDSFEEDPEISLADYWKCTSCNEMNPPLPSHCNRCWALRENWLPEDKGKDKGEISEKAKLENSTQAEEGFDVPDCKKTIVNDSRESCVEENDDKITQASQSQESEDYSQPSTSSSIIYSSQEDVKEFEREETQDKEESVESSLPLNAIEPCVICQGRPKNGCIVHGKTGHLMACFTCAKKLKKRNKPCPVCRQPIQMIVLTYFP
T cruzi repl: blocks replication of Trypanosoma cruzi. T. cruzi beta-gal in NIH3T3, luminescence, 90 h. inhibition, % (concentration not given with the values). 1.4% of 300,000 active. AID 1885;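 active = mean inhibition across valid replicates above about 55%, limit read from the data; inconclusive = mean below that limit but half or more replicates reach it; inactive = mean below it, under half of replicates reach it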;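 note: signal also drops with host cell toxicity which is not excluded here; higher percent means less beta-gal luminescence so fewer parasites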
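assay system = mouse NIH/3T3 fibroblasts infected with β-gal-expressing T. cruzi Tulahuen C4 | input = 5,000 NIH/3T3 host cells per well | buffer or medium = DMEM plus 2% FBS | timing = 3 h host attachment, then at least 90 h co-culture | measured by = GalScreen luminescence, 60 min | evaluation = luminescence reflecting intracellular parasite burden, expressed as percent inhibition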
CSC inhib: blocks cancer stem cells; cancer stem cell-like cells viability, luminescence; inhibition, % at 7.5 µM; 1.1% of 300,000 active; AID 2717; in the data active = inhibition above about 75%; inconclusive = no clear call, values can overlap the other calls; tested in HMLE shEcad cells
SKKanGAS inh: blocks kanamycin growth of S. pyogenes SKKanGAS strain. BacTiter-Glo, 6 h. inhibition, % at 7.5 µM. 1.3% of 300,000 active. AID 1662;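 active = mean replicate score, as percent of positive control median, at least 50; inconclusive = mean below 50 but one replicate at or above 50; inactive = mean and every replicate below 50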;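 note: strain carries kanamycin resistance gene driven by streptokinase promoter and grows in 40 µg/ml kanamycin; loss of luminescence reflects streptokinase promoter inhibition or plain growth inhibition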
Beta cell apopt: beta cell apoptosis inhibition; AID 435005; INS-1E cytokine-induced death, ATP luminescence, 48 h; percent of positive-control rescue, neutral wells zero; protection from apoptosis, % (test concentration not listed); 0.8% of 300,000 active;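 active = Every replicate reaches about 75%, or at least half do and their mean reaches it too, limit read from the data; inconclusive = At least half of replicates reach the limit but their mean does not; inactive = Under half of replicates reach the limit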;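 note: higher means more ATP so stronger rescue from cytokine killing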
Calb FLC: affects C. albicans growth with fluconazole; growth inhibition, % (no concentration beside the values); AID 1979; C. albicans CaCi-2 (fluconazole-resistant clinical isolate) + fluconazole, Alamar Blue growth, 48 h; 0.57% of 300,000 active;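 active = growth inhibition above about 58% in most replicates, limit read from the data, passing the limit was not always enough; inconclusive = exactly half the replicates above a set limit; inactive = most replicates below a set limit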;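 note: all wells also contain fluconazole at 8 µg/ml as a sub-toxic cotreatment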
Mdm2-MdmX conf: human Mdm2/MdmX binding inhibition, confirmed; 55% of 10,000 active; AID 489028; luminescent assay; shares compounds with Mdm2 MdmX PPI; inhibition, % at 8 µM; in the data active = inhibition above about 40%
Full FLuc ctr: counter-screen for Mdm2/MdmX inhibitors: full-length luciferase. shares compounds with Mdm2 MdmX PPI. SaOS-2 full-length luciferase counterscreen, luminescence. inhibition, % at 8 µM. 77% of 6,200 active. AID 504607;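 active = mean inhibition at 8 µM reaching about 37%, which flags the compound as non-specific, limit read from the data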;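 note: p53-null SaOS-2 cells with luciferase driven by a doxycycline-inducible promoter; compound on cells about two nights before reading with doxycycline added after day one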
Large screens that a line does not name were inactive (follow-up assays come after a bar, where shown). Sampled rows, rich in hits. Any-hit rate of the full collection: about 5.7%.

CN[C@@H]1C[C@@H](c2ccc(Cl)c(Cl)c2)c2ccccc21	Mdm2 MdmX PPI 82.2 (no result: Calb FLC) | Mdm2-MdmX conf inactive
CCN(CC)C(=O)c1ccc(NC(=O)CN2CCc3cc(OC)c(OC)cc3C2)cc1	none
COc1cc(C)c(CN2CC=C(c3ccc(F)cc3)CC2)cc1C	none
O=C(Cc1ccccc1F)N1CCN(CC(=O)N2CCCC2)CC1	none (no result: T cruzi repl, SKKanGAS inh, Calb FLC)
N#Cc1cc2c(nc1SCC(=O)Nc1cc(Cl)ccc1Cl)C1CCN2CC1	Mdm2 MdmX PPI 84.1 | Mdm2-MdmX conf 98.7 | Full FLuc ctr inactive
CN1C(=O)/C(=C/c2cccn2-c2ccc3ccccc3c2)C(=O)NC1=S	Mdm2 MdmX PPI 100.5, SKKanGAS inh inconclusive | Mdm2-MdmX conf inactive
CC(=O)OC[C@]12CCC(C)=C[C@H]1O[C@@H]1[C@H](O)[C@@H](OC(C)=O)[C@@]2(C)[C@]12CO2	Mdm2 MdmX PPI 100 (no result: T cruzi repl, SKKanGAS inh, Beta cell apopt, Calb FLC) | Mdm2-MdmX conf 100 | Full FLuc ctr inactive
Cc1ccc(S(=O)(=O)NP(=O)(Oc2ccccc2)Oc2ccccc2)cc1	none
CP(=O)(Nc1ccccc1)C(Cl)(Cl)Cl (stereo unspecified)	none
C[C@]12CC[C@H](O)CC1=CC[C@@H]1[C@@H]2CC[C@]2(C)C(=O)CC[C@@H]12	none (no result: Calb FLC)
COc1cc(/C=C/C(=O)c2c(O)n(CCc3ccccc3)c(=O)[nH]c2=O)ccc1O	Mdm2 MdmX PPI 53.4 | Mdm2-MdmX conf 46.0 | Full FLuc ctr 47.7
Cc1ccc(C)c(NP(=O)(Oc2ccccc2)Oc2ccccc2)c1	Mdm2 MdmX PPI 57.9 | Mdm2-MdmX conf 71.8 | Full FLuc ctr 68.1
C[N+](C)(N)CCOC(=O)C(O)(c1ccccc1)C1CCCCC1 (stereo unspecified)	none (no result: T cruzi repl)
O=C(CCC(=O)N1C[C@H]2C[C@@H](C1)c1cccc(=O)n1C2)NCc1ccc(F)cc1	none (no result: T cruzi repl, SKKanGAS inh, Calb FLC)
O=C(/C=C/c1ccccc1)c1c(O)n(CCc2ccccc2)c(=O)[nH]c1=O	Mdm2 MdmX PPI 69.1 | Mdm2-MdmX conf inactive
COC(=O)C1=C(c2ccc(F)cc2OCc2ccccc2)C[C@@H]2CC[C@H]1N2C(=O)NCCN1CCOCC1	none (no result: T cruzi repl, SKKanGAS inh, Calb FLC)
OCC(Cl)CCl (stereo unspecified)	none (no result: T cruzi repl, SKKanGAS inh, Calb FLC)
COc1ccc2c(c1)[nH]c1c(C)nccc12	Mdm2 MdmX PPI 90 (no result: T cruzi repl, SKKanGAS inh, Calb FLC) | Mdm2-MdmX conf 90 | Full FLuc ctr inactive
CCCCC(CC)COCCCN=Cc1c(O)[nH]c(=S)[nH]c1=O (stereo unspecified)	none
CCC(c1ccc(C)cc1)N1C(=O)C2C3CCC(O3)C2C1=O (stereo unspecified)	none (no result: T cruzi repl, SKKanGAS inh, Calb FLC)
COC(=O)C(Cc1ccc(N(CCCl)CCCl)cc1)N=Cc1ccccc1O (stereo unspecified)	Mdm2 MdmX PPI 92.7, CSC inhib 83.0, Beta cell apopt 105.9 | Mdm2-MdmX conf 83.1 | Full FLuc ctr 59.2
CC(C)c1ccc(N2C(=O)NC(=O)/C(=C\C=C\c3ccco3)C2=O)cc1	Mdm2 MdmX PPI 56, CSC inhib 99 | Mdm2-MdmX conf inactive
CC12CCC3C(CC=C4CC(O)CCC43C)C1C/C(=C\c1ccccc1F)C2=O (stereo unspecified)	Mdm2 MdmX PPI 78, CSC inhib 99 | Mdm2-MdmX conf inactive
N#CCCn1cc(C(=O)Nc2ccccc2Br)c(-c2ccc3c(c2)OCCO3)n1	none
FC(F)(F)c1ccccc1CNCCc1c[nH]c2ccccc12	none
Cc1nn(C)cc1/C=C1/CC2C3CC=C4CC(O)CCC4(C)C3CCC2(C)C1=O (stereo unspecified)	none (no result: Beta cell apopt)
COC(=O)C1=C(c2cc3ccccc3s2)C[C@@H]2CC[C@H]1N2C(=O)N1CCOCC1	Mdm2 MdmX PPI 55 | Mdm2-MdmX conf 55 | Full FLuc ctr 55
Cc1cc(OCC(=O)N2CCC(C(=O)O)CC2)c2c3c(c(=O)oc2c1)CCC3	none
CCN(CC)S(=O)(=O)c1ccc(NN=C(C#N)C#N)cc1	none
S=C1NCCN1	none
COP(=O)(NC(=O)C(Cl)(Cl)Cl)OC	none
O=C(/C=C/c1ccc2c(c1)OCO2)c1c(O)n(CCc2ccccc2)c(=O)[nH]c1=O	Mdm2 MdmX PPI 65.0 | Mdm2-MdmX conf inactive
COC(=O)C1=C(c2ccc(F)cc2F)C[C@@H]2CC[C@H]1N2C(=O)NC1CCCCC1	none (no result: T cruzi repl, SKKanGAS inh, Calb FLC)
Oc1ccccc1-[n+]1c(-c2ccccc2)cc(-c2ccccc2)c(O)c1-c1ccccc1	none
COc1ccccc1N1CCN(CCc2ccccc2)CC1	none
O=C1CN=C(c2ccc(Br)cc2)c2oc3ccccc3c2N1	Mdm2 MdmX PPI 58 | Mdm2-MdmX conf inactive
C[C@]12CCC3C(CC[C@H]4C[C@@H](O)[C@H](O)C[C@]34C)C1CC[C@@H]2O (stereo partly specified)	none (no result: T cruzi repl, SKKanGAS inh, Calb FLC)
OCC1CO1 (stereo unspecified)	none (no result: T cruzi repl, SKKanGAS inh, Calb FLC)
c1ccc2c(c1)CSc1ccccc1C2C1=NCCN1 (stereo unspecified)	none
Cc1ccc(/C=C2\C(=O)NC(=S)N(c3ccccc3F)C2=O)s1	none (no result: Mdm2 MdmX PPI, T cruzi repl, SKKanGAS inh, Calb FLC)
CCCCn1c(=O)c(C(=O)Nc2cnccn2)c(O)c2ccccc21	Mdm2 MdmX PPI 57 | Mdm2-MdmX conf inactive | Full FLuc ctr 89
COc1cc(C)c(CNCCc2c[nH]c3ccccc23)cc1C	Mdm2 MdmX PPI 64.3 (no result: Calb FLC) | Mdm2-MdmX conf inactive
COC(=O)C1=C(c2ccc(F)cc2OCc2ccccc2)C[C@@H]2CC[C@H]1N2C(=O)NCCOc1ccccc1Cl	Mdm2 MdmX PPI 57 (no result: T cruzi repl, SKKanGAS inh, Calb FLC) | Mdm2-MdmX conf inactive
Oc1cc(Cl)ccc1Oc1ccc(Cl)cc1Cl	Mdm2 MdmX PPI 66.4 | Mdm2-MdmX conf inactive
O=C(O)COc1ccc(Cl)cc1Cl	none
O=C1CN=C(c2ccccc2)c2oc3ccc(Br)cc3c2N1	none
Nc1ncnc2c1ccn2[C@@H]1O[C@H](CO)[C@@H](O)[C@H]1O	Mdm2 MdmX PPI 100.3, T cruzi repl 85.6 (no result: Beta cell apopt) | Mdm2-MdmX conf 100.2 | Full FLuc ctr 50.1
C[C@]12CC[C@H](O)CC1=CCC1C2CC[C@]2(C)C(=O)[C@H](Br)CC12 (stereo partly specified)	Mdm2 MdmX PPI 50 (no result: T cruzi repl, SKKanGAS inh, Calb FLC) | Mdm2-MdmX conf inactive
